In one data set the test system is M. tuberculosis H37Rv. The data set can be described thus: microplate Alamar Blue assay, in vitro anti-TB activity. The settings on record: Mycobacterium tuberculosis. Type of data set: cell-based. For orientation: Alamar Blue is a resazurin reagent that responds to reducing activity.
Data set [1] is described as follows: pKa by reverse-phase HPLC. Type of data set: physicochemical.
A further data set addresses human serum albumin (Homo sapiens, UniProt P02768). Kind of data set: protein binding by reverse-phase HPLC on human serum albumin column. The class given is in vitro ADME.
Data set [2] is described as follows: human liver microsomal stability. The class given is in vitro ADME. The settings on record: HLM incubation. Put shortly:
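Test compound incubated with human liver microsomes. The percentage of parent compound remaining was read at 15 min, 30 min, 1 h and 2 h of incubation.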

A short description of another data set: in vitro. The note with it: human.
The conditions of data set [3]: compared with compound 10b (90.5%); cited from earlier work.

Molecules are shown by their SMILES. ≈ marks a conversion by molar mass, not a printed value.

The values that follow come from paper PMC4958353 (Drug Design, Development and Therapy, 2016).

Chain of human serum albumin (P02768 25-609): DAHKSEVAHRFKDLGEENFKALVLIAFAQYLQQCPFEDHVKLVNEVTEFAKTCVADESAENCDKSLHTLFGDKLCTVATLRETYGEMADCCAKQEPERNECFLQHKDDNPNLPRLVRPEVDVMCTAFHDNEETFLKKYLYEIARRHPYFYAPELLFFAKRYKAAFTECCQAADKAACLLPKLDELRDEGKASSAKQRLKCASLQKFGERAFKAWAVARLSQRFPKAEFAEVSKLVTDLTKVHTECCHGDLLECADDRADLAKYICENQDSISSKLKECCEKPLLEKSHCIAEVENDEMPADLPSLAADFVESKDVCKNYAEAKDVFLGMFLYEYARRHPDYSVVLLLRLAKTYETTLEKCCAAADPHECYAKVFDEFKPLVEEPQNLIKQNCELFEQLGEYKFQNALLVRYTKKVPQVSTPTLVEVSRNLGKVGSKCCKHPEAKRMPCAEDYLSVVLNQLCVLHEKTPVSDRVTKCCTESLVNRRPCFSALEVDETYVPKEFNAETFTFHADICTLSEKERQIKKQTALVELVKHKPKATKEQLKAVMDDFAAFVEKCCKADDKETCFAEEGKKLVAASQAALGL

As for `NNC(=O)c1ccncc1` [Isoniazid, reference compound], 0.125 mg/L (≈ 0.911 µM) was the least that counted as inhibitory against M. tuberculosis H37Rv (MIC).

With `Cc1ccc(C(CC(=O)c2ccc(Oc3ccccc3)c(O)c2)C(N)=O)cc1` (centres unmarked) [Compound 10b, 4-(3-Hydroxy-4-phenoxyphenyl)-4-oxo-2-p-tolylbutanamide], in the data set on M. tuberculosis H37Rv, inhibition of growth (MIC) required 12.5 mg/L (≈ 33.3 µM). The molecule further showed a pKa in data set [1] of 7.59. At human serum albumin, this molecule showed a fraction unbound of 0.095. Moreover, the Percentage remaining worked out at 70.18% in data set [2] (15 minutes), 57.49% in data set [2] (30 minutes), 50.68% in data set [2] (1 hour) and 40.35% in data set [2] (2 hours). In “in vitro”, this molecule gave a CC50 greater than 300 mg/L.

As to `NC(=O)C(CC(=O)c1ccc(Oc2ccccc2)c(O)c1)c1ccccc1` (centres unmarked) [Compound 10a, 4-(3-Hydroxy-4-phenoxyphenyl)-4-oxo-2-phenylbutanamide], the lowest concentration to inhibit growth in the data set with M. tuberculosis H37Rv (MIC) was 20 mg/L (≈ 55.3 µM). The CC50 in “in vitro” is greater than 300 mg/L.

In turn, `Cc1ccc(C(CC(=O)c2cccc(Oc3ccccc3)c2)C(N)=O)cc1` (centres unmarked) [Compound 5b, 4-Oxo-4-(3-phenoxyphenyl)-2-p-tolylbutanamide] showed a minimal inhibitory concentration (MIC) against M. tuberculosis H37Rv greater than 100 mg/L. The CC50 in “in vitro” is greater than 300 mg/L.

In the data set on M. tuberculosis H37Rv, `COc1ccc(C(CC(=O)c2ccc(Oc3ccccc3)c(O)c2)C(N)=O)cc1` (centres unmarked) [Compound 10c, 4-(3-Hydroxy-4-phenoxyphenyl)-2-(4-methoxyphenyl)-4-oxobutanamide] came in with a minimum inhibitory concentration (MIC) of 25 mg/L (≈ 63.9 µM). Also, in the data set “in vitro”, the CC50 was found to be 261 mg/L (≈ 666 µM).

The molecule `NC(=O)C(CC(=O)c1cccc(Oc2ccccc2)c1)c1ccccc1` (centres unmarked) [Compound 5a, 4-Oxo-4-(3-phenoxyphenyl)-2-phenylbutanamide] had an MIC with M. tuberculosis H37Rv greater than 100 mg/L. This molecule also gave a CC50 in the data set “in vitro” greater than 300 mg/L.

Molecule `Oc1cc(Cl)ccc1Oc1ccc(Cl)cc1Cl` [Triclosan, reference compound] yielded an MIC with M. tuberculosis H37Rv of 12.5 mg/L (≈ 43.2 µM). The plasma protein binding entry in data set [3] is on record as “even higher than compound 10b”. In “in vitro”, this molecule showed a CC50 greater than 300 mg/L.

Broadly, the MIC is the lowest concentration that inhibits growth of the organism. High values mean a less susceptible organism, low ones a more susceptible organism. A word on the pKa: it is the pH at which an ionisable group is half protonated. A low value points to a stronger acid or weaker base. Usually fraction unbound stands for free concentration divided by total concentration. Higher therefore signals much free substance.
